Assay results as given in ChEMBL document CHEMBL3352233, “N-[6-(4-butanoyl-5-methyl-1H-pyrazol-1-yl)pyridazin-3-yl]-5-chloro-1-[2-(4-methylpiperazin-1-yl)-2-oxoethyl]-1H-indole-3-carboxamide (SAR216471), a novel intravenous and oral, reversible, and directly acting P2Y12 antagonist” (J Med Chem, 2014).
Active and inactive are the calls of the source. The rule behind the calls is not given here.

Tested on: not listed separately
Test: Metabolic stability in human liver microsomes assessed as compound metabolism after 20 mins incubation in presence of 1 mM NADPH
Format: ADME
Settings: liver microsomes, read-out: Drug metabolism
Outline: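 Hepatic microsomal fractions are incubated with compound for 20 min with 1 mM NADPH. Result is reported as % metabolized, i.e. 100 minus % unchanged compound.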

metabolised at 20 min	SMILES
20%	CCCSc1nc(N[C@@H]2C[C@H]2c2ccc(F)c(F)c2)c2nnn([C@@H]3C[C@H](OCCO)[C@@H](O)[C@H]3O)c2n1 [TICAGRELOR]

Tested on: Salmonella typhimurium
Test: Mutagenicity in Salmonella typhimurium by Ames II test in absence of liver S9 fraction
Format: toxicity, organism-based
Settings: salmonella enterica subsp. enterica serovar typhimurium

SMILES	Activity
CCCC(=O)c1cnn([C@H]2CC[C@H](N)CC2)c1C	Non-toxic
CCCC(=O)c1cnn(-c2ccc3c(c2)OCCN3)c1C	Non-toxic
CCCC(=O)c1cnn(-c2ccc(N)c(C(N)=O)c2)c1C	Non-toxic
CCCC(=O)c1cnn(-c2ccc(O)cc2)c1C	Non-toxic
CCCC(=O)c1cnn(-c2cnc(N)s2)c1C	Non-toxic
CCCC(=O)c1cnn(-c2ccc(N)c(C#N)c2)c1C	Non-toxic
CCCC(=O)c1cnn(-c2ccc(N)c(C(=O)O)c2)c1C	Non-toxic
CCCC(=O)c1cnn(-c2ccc(N)nn2)c1C	Non-toxic
CCCC(=O)c1cnn(-c2cnc(N)cn2)c1C	Non-toxic
CCCC(=O)c1cnn(-c2ccc(N)cn2)c1C	Non-toxic
CCCC(=O)c1cnn(-c2ccc(N)nc2)c1C	Non-toxic
CCCC(=O)c1cnn(-c2ccc(N)cc2)c1C	Non-toxic
CCCC(=O)c1cnn(-c2ccc(N)c(C(=O)N(C)C)c2)c1C	Non-toxic
CCCC(=O)c1cnn(C2CCN(N)CC2)c1C	Non-toxic

Tested on: not listed separately
Test: Permeability across human Caco2 cells
Format: ADME, cell-based
Settings: Caco-2, read-out: permeability
Outline: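 Permeation is measured across a Caco2 cell monolayer and reported in 10⁻⁷ cm·s⁻¹.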

Papp	SMILES
7.5 ×10⁻⁶ cm/s	CCCSc1nc(N[C@@H]2C[C@H]2c2ccc(F)c(F)c2)c2nnn([C@@H]3C[C@H](OCCO)[C@@H](O)[C@H]3O)c2n1 [TICAGRELOR]

Tested on: Rattus norvegicus
Test: Ex vivo inhibition of platelet aggregation in Sprague-Dawley rat at 10 mg/kg, po after 6 hrs
Format: functional
Settings: not given
Outline: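 Time-course study in Sprague−Dawley rats after a 10 mg/kg oral dose in glucose/Cremophor/glycofurol vehicle. Aortic citrated blood is sampled at intervals over the hours after dosing. PRP is prepared at 300g for 5 min. ADP-induced aggregation is measured as the 6-min absorbance AUC and reported as % inhibition.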

SMILES	inhibition
CCCC(=O)c1cnn(-c2ccc(NC(=O)c3cn(CC(=O)N4CCN5CCN(C)C(=O)C5C4)c4ccc(Cl)cc34)cc2)c1C (single isomer, unassigned; 103)	inactive

Tested on: Rattus norvegicus
Test: Ex vivo inhibition of platelet aggregation in po dosed Sprague-Dawley rat after 2 hrs
Format: functional
Settings: not given
Outline: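 Oral gavage in male Sprague−Dawley rats (250−300 g, 6 per batch), vehicle 5% glucose water with 5% Cremophor and 3% glycofurol. Blood is collected 2 h after dosing from the abdominal aorta into 3.8% citrate under pentobarbital. PRP is prepared at 300g for 5 min. ADP-induced aggregation is quantified as the 6-min absorbance AUC, given as % inhibition.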

SMILES	ED50
CC(=O)Oc1cc2c(s1)CCN(C(C(=O)C1CC1)c1ccccc1F)C2 (stereo not given)	0.46 mg/kg
CCCSc1nc(N[C@@H]2C[C@H]2c2ccc(F)c(F)c2)c2nnn([C@@H]3C[C@H](OCCO)[C@@H](O)[C@H]3O)c2n1 [TICAGRELOR]	1.59 mg/kg
COC(=O)[C@H](c1ccccc1Cl)N1CCc2sccc2C1 [CLOPIDOGREL]	2.6 mg/kg

Tested on: Rattus norvegicus
Test: Ex vivo inhibition of platelet aggregation in Sprague-Dawley rat at 10 mg/kg, po after 2 hrs
Format: functional
Settings: Rattus norvegicus, Sprague-Dawley, po, 2 h
Outline: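 Male Sprague−Dawley rats (250−300 g), 6 per batch, are dosed by stomach tube at 10 mL/kg of a 1 mg/mL solution in 5% glucose water containing 5% Cremophor and 3% glycofurol. At 2 h, aortic blood is drawn into 3.8% citrate (1:9) under pentobarbital. PRP is prepared at 300g for 5 min. ADP aggregation is read as the 6-min absorbance AUC and expressed as % inhibition.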

SMILES	inhibition in vivo at 10 mg/kg
CCCC(=O)c1cnn(-c2ccc(NC(=O)c3cn(CC(=O)N4CCN(C(C)C)CC4)c4ccc(C)cc34)cc2)c1C	15%

Molecular target: P2Y purinoceptor 12 (Homo sapiens, UniProt Q9H244)
Sequence (Q9H244 whole entry): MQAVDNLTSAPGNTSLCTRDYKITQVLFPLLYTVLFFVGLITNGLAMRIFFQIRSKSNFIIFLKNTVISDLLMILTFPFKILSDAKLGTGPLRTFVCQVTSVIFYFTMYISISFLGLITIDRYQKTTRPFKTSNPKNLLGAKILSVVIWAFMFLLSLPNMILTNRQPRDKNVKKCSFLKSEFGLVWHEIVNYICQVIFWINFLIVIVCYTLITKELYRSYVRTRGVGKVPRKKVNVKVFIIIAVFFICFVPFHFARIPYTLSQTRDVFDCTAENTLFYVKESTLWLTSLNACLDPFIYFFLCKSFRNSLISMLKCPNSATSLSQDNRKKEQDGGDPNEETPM
Test: Displacement of [33P]2MeS-ADP from P2Y12 receptor (unknown origin) transfected in CHO cells after 30 mins by scintillation counting analysis
Format: cell-based
Settings: not given
Outline: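 P2Y12-expressing CHO cells (35 × 10³/sample) in PBS with 1 mM EDTA and 0.2% BSA are exposed to compound for 30 min. [³³P]2-MeS-ADP (0.16 nM) is then added for 15 min at 20 °C, in triplicate. Filtration separates free from bound ligand, followed by scintillation counting. Nonspecific binding uses 1 mM unlabeled ADP. IC50 comes from a four-parameter logistic fit with asymptotes fixed at 0 and 100. n = 2.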

IC50	SMILES
82 nM	CCCC(=O)c1cnn(-c2ccc(NC(=O)c3cn(CC(=O)N4CCN(C(C)C)CC4)c4ccc(C)cc34)cc2)c1C

Tested on: Salmonella typhimurium
Test: Mutagenicity in Salmonella typhimurium by Ames II test in presence of liver S9 fraction
Format: toxicity, organism-based
Settings: salmonella enterica subsp. enterica serovar typhimurium

SMILES	Activity
CCCC(=O)c1cnn(-c2ccc3c(c2)OCCN3)c1C	Non-toxic
CCCC(=O)c1cnn(-c2ccc(N)c(C(N)=O)c2)c1C	Non-toxic
CCCC(=O)c1cnn(-c2ccc(O)cc2)c1C	Non-toxic
CCCC(=O)c1cnn(-c2cnc(N)s2)c1C	Toxic
CCCC(=O)c1cnn(-c2ccc(N)c(C#N)c2)c1C	Non-toxic
CCCC(=O)c1cnn(-c2ccc(N)c(C(=O)O)c2)c1C	Non-toxic
CCCC(=O)c1cnn(-c2ccc(N)nn2)c1C	Non-toxic
CCCC(=O)c1cnn(-c2cnc(N)cn2)c1C	Non-toxic
CCCC(=O)c1cnn(-c2ccc(N)cn2)c1C	Toxic
CCCC(=O)c1cnn(-c2ccc(N)nc2)c1C	Non-toxic
CCCC(=O)c1cnn(-c2ccc(N)cc2)c1C	Toxic
CCCC(=O)c1cnn(-c2ccc(N)c(C(=O)N(C)C)c2)c1C	Toxic
CCCC(=O)c1cnn(C2CCN(N)CC2)c1C	Non-toxic
